Results reported in the M2OR odorant receptor database.
Residue numbers refer to the chain shown, from its start.

What was measured:
Conditions in all cases: stereoisomer not certain
OR2T11 (Homo sapiens) = target: T1, OR2T11 (Homo sapiens) (UniProt Q8NH01)
T1 sequence (whole entry): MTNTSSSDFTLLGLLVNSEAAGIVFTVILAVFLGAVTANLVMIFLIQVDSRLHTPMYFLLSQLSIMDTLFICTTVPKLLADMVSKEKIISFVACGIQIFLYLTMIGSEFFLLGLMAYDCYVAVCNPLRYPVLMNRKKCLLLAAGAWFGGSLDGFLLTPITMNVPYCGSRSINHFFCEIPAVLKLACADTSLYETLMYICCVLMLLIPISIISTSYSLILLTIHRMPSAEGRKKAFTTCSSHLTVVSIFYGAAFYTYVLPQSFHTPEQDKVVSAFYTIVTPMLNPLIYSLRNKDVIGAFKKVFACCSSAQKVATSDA
Summary of the method: (§1)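 Whether a receptor–molecule pair is responsive (active) rests on the original authors' judgment that its measured signal was statistically different from baseline. Pairs without that judgment are non-responsive (inactive). Sources used varied assay methods, commonly transient luciferase assays in mammalian cell lines.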

OR2T12 (Homo sapiens) = target: T2, OR2T12 (Homo sapiens) (UniProt Q8NG77)
T2 sequence (whole entry): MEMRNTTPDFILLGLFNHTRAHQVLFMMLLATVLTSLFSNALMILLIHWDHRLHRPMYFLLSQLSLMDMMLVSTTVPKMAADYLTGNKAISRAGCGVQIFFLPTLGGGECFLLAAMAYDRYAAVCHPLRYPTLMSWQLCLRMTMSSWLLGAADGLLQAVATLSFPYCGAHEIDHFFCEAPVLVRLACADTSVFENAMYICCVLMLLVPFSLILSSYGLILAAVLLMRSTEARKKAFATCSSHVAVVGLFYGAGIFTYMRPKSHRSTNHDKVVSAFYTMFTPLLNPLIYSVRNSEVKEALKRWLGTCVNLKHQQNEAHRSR
Summary of the method: as §1

OR2T2 (Homo sapiens) = target: T3, OR2T2 (Homo sapiens) (UniProt Q6IF00)
T3 sequence (whole entry): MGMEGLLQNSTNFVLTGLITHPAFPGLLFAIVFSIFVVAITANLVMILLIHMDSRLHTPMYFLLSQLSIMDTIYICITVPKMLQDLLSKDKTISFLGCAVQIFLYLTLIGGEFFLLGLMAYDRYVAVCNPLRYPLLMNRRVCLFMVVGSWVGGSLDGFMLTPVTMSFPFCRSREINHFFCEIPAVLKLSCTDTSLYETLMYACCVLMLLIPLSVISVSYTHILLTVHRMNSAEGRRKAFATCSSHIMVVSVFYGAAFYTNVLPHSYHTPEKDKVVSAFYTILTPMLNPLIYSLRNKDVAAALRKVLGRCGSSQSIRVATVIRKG
Summary of the method: as §1

OR2T2 L104F L262Q = system: T4, OR2T2 L104F L262Q
T4 sequence (whole entry): T3 sequence (whole entry) with L104F, L262Q
Summary of the method: as §1

OR2T2 L104F = system: T5, OR2T2 L104F
T5 sequence (whole entry): T3 sequence (whole entry) with L104F
Summary of the method: as §1

OR2T2 Q313H = system: T6, OR2T2 Q313H
T6 sequence (whole entry): T3 sequence (whole entry) with Q313H
Summary of the method: as §1

OR2T27 (Homo sapiens) = target: T7, OR2T27 (Homo sapiens) (UniProt Q8NH04)
T7 sequence (whole entry): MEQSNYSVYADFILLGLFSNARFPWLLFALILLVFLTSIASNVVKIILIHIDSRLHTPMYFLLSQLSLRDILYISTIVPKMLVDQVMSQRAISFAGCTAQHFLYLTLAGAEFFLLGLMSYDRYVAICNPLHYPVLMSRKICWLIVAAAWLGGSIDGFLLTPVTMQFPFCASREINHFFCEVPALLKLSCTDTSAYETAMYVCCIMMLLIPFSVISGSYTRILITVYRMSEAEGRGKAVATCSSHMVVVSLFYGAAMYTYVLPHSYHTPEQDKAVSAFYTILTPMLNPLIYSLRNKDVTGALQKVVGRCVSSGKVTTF
Summary of the method: as §1

OR2T29 (Homo sapiens) = target: T8, OR2T29 (Homo sapiens) (UniProt Q8NH02)
T8 sequence (whole entry): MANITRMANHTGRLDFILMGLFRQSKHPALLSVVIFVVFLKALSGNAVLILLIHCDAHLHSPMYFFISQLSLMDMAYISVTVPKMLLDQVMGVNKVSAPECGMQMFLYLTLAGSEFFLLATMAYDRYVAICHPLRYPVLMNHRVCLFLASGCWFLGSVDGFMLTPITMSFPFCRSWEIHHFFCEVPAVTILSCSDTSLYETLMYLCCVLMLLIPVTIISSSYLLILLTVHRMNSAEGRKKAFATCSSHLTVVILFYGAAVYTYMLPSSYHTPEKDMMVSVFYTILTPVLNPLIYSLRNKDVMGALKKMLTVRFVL
Summary of the method: as §1

OR2T3 (Homo sapiens) = target: T9, OR2T3 (Homo sapiens) (UniProt Q8NH03)
T9 sequence (whole entry): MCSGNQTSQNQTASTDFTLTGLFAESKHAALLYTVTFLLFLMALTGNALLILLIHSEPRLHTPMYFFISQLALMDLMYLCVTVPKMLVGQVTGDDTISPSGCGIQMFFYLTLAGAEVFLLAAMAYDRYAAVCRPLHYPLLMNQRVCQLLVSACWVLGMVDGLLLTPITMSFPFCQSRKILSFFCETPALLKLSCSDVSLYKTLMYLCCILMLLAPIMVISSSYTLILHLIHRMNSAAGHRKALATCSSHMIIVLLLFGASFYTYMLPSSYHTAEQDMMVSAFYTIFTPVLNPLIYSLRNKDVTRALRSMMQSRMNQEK
Summary of the method: as §1

OR2T3 L256F = system: T10, OR2T3 L256F
T10 sequence (whole entry): T9 sequence (whole entry) with L256F
Summary of the method: as §1

Measured: odorant receptor agonist call

CCCCCCC=CCCC=O
inactive: OR2T11 (Homo sapiens) | OR2T12 (Homo sapiens) | OR2T2 (Homo sapiens) | OR2T2 L104F L262Q | OR2T2 L104F | OR2T2 Q313H | OR2T27 (Homo sapiens) | OR2T29 (Homo sapiens) | OR2T3 (Homo sapiens)

CCCCC(S)C(C)CO (stereo unspecified)
inactive: OR2T11 (Homo sapiens) | OR2T12 (Homo sapiens) | OR2T2 (Homo sapiens) | OR2T27 (Homo sapiens) | OR2T29 (Homo sapiens) | OR2T3 (Homo sapiens)

CC(CO)CS (stereo unspecified)
inactive: OR2T11 (Homo sapiens) | OR2T12 (Homo sapiens) | OR2T2 (Homo sapiens) | OR2T27 (Homo sapiens) | OR2T29 (Homo sapiens) | OR2T3 (Homo sapiens)

CC1CCCCCCCCCCCCC(=O)C1 (stereo unspecified)
inactive: OR2T11 (Homo sapiens) | OR2T12 (Homo sapiens) | OR2T2 (Homo sapiens) | OR2T27 (Homo sapiens) | OR2T29 (Homo sapiens) | OR2T3 (Homo sapiens)

CC(=O)c1c(C)c([N+](=O)[O-])c(C(C)(C)C)c([N+](=O)[O-])c1C
inactive: OR2T11 (Homo sapiens) | OR2T12 (Homo sapiens) | OR2T2 (Homo sapiens) | OR2T27 (Homo sapiens) | OR2T29 (Homo sapiens) | OR2T3 (Homo sapiens)

CCC1OC(C)=C(O)C1=O (stereo unspecified)
inactive: OR2T11 (Homo sapiens) | OR2T12 (Homo sapiens) | OR2T2 (Homo sapiens) | OR2T2 L104F L262Q | OR2T2 L104F | OR2T2 Q313H | OR2T27 (Homo sapiens) | OR2T29 (Homo sapiens) | OR2T3 (Homo sapiens) | OR2T3 L256F

CC1=C(O)C(=O)OC1C (stereo unspecified)
inactive: OR2T11 (Homo sapiens) | OR2T12 (Homo sapiens) | OR2T2 (Homo sapiens) | OR2T2 L104F L262Q | OR2T2 L104F | OR2T2 Q313H | OR2T27 (Homo sapiens) | OR2T29 (Homo sapiens) | OR2T3 (Homo sapiens) | OR2T3 L256F

CCC(S)C(C)CO (stereo unspecified)
inactive: OR2T11 (Homo sapiens) | OR2T12 (Homo sapiens) | OR2T2 (Homo sapiens) | OR2T27 (Homo sapiens) | OR2T29 (Homo sapiens) | OR2T3 (Homo sapiens)

CCCCCC(=O)C(C)C(C)=O (stereo unspecified)
inactive: OR2T11 (Homo sapiens) | OR2T12 (Homo sapiens) | OR2T2 (Homo sapiens) | OR2T27 (Homo sapiens) | OR2T29 (Homo sapiens) | OR2T3 (Homo sapiens)

CCCC(S)CCOC(C)=O (stereo unspecified)
inactive: OR2T11 (Homo sapiens) | OR2T12 (Homo sapiens) | OR2T2 (Homo sapiens) | OR2T2 L104F L262Q | OR2T2 L104F | OR2T2 Q313H | OR2T27 (Homo sapiens) | OR2T29 (Homo sapiens) | OR2T3 (Homo sapiens) | OR2T3 L256F

Cc1cnc(C)c(C)n1
inactive: OR2T11 (Homo sapiens) | OR2T12 (Homo sapiens) | OR2T2 (Homo sapiens) | OR2T2 L104F L262Q | OR2T2 L104F | OR2T2 Q313H | OR2T27 (Homo sapiens) | OR2T29 (Homo sapiens) | OR2T3 (Homo sapiens) | OR2T3 L256F

CCCCCC(S)C(C)CO (stereo unspecified)
inactive: OR2T11 (Homo sapiens) | OR2T12 (Homo sapiens) | OR2T2 (Homo sapiens) | OR2T27 (Homo sapiens) | OR2T29 (Homo sapiens) | OR2T3 (Homo sapiens)

CCC1OC(=O)C(O)=C1C (stereo unspecified)
inactive: OR2T11 (Homo sapiens) | OR2T12 (Homo sapiens) | OR2T2 (Homo sapiens) | OR2T2 L104F L262Q | OR2T2 L104F | OR2T2 Q313H | OR2T27 (Homo sapiens) | OR2T29 (Homo sapiens) | OR2T3 (Homo sapiens) | OR2T3 L256F

CC1=C(O)C(=O)C(C)O1 (stereo unspecified)
inactive: OR2T11 (Homo sapiens) | OR2T12 (Homo sapiens) | OR2T2 (Homo sapiens) | OR2T2 L104F L262Q | OR2T2 L104F | OR2T2 Q313H | OR2T27 (Homo sapiens) | OR2T29 (Homo sapiens) | OR2T3 (Homo sapiens) | OR2T3 L256F

CC1=NC(C)C(C)S1 (stereo unspecified)
inactive: OR2T11 (Homo sapiens) | OR2T12 (Homo sapiens) | OR2T2 (Homo sapiens) | OR2T2 L104F L262Q | OR2T2 L104F | OR2T2 Q313H | OR2T27 (Homo sapiens) | OR2T29 (Homo sapiens) | OR2T3 (Homo sapiens) | OR2T3 L256F
